# Measurements taken from ChEMBL document CHEMBL1124192, “Cyclopentenylcytosine. A carbocyclic nucleoside with antitumor and antiviral properties” (J Med Chem, 1988).
# Several values for one entry are separate records, joined by “and”; a condition that tells them apart may be missing. Equal entries are not always repeated.
# Legend:
# Vero [1] = assay: Cytotoxicity of compound was determined by reduction in number of viable vero monolayer cells after treatment with 0.01 ug/mL for 4 days; assay type: functional, Chlorocebus sabaeus
# In short: (§1)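 Vero monolayers in duplicate cultures, exposed to each drug concentration in medium at 37 °C in a CO2 incubator for 4 days. Viable cells counted by trypan blue exclusion, and % reduction calculated against untreated control cultures.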
# [2] = test system: Japanese encephalitis virus; assay: Tested for inhibition of virus-induced cytopathogenic effect and cytotoxicity of compound against Japanese encephalitis virus with […] strain in vero cell; assay type: functional
# P388 [3] = assay: Number of 30-day survivors out of 6 mice at dose 1.5 mg/kg administered intraperitoneally; assay type: functional, Mus musculus; conditions: route intraperitoneal
# L1210 [4] = assay: Compound was tested for antitumor activity against L1210 leukemia in mouse at dose 1 mg/kg administered intracerebrally in experiment 2; assay type: functional; conditions: L1210, central
# In short: (§2)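 Mice bearing L1210, L1210/ara-C, P388 or P388/ara-C leukaemia. Tumour implanted at the site each line names: ip, sc or ic. Drug given ip in physiologic saline on a QD1-9 schedule, at several dose levels per experiment. Life-span runs ended on day 30. Read-out is median % increase in life span versus tumoured untreated controls, with long-term survivors included.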
# Human alphaherpesvirus 3 [5] = assay: Compound was tested for antiviral activity against Varicella-Zoster from human diploid foreskin cells in mono layer culture at 100 ug/ml; assay type: functional
# In short: (§3)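 VZV isolate DM625 on Huf cells (human diploid foreskin monolayers). Inoculum was left on after 1 h adsorption at 37 °C. Drug overlay in MEM + 2% FBS without agarose, refed with fresh drug at 72 h, in 2% CO2. Cells fixed in 10% formalin and stained with methylene blue; plaques counted day 6. % plaque reduction versus untreated virus controls, triplicates.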
# Human alphaherpesvirus 3 [6] = assay: Compound was tested for antiviral activity against Varicella-Zoster from human diploid foreskin cells in mono layer culture at 1 ug/ml; assay type: functional; in short: as §3
# [7] = Ratio of minimum drug concentration to ID50 of the compound (Adames strain); assay type: ADME; conditions: read-out: Therapeutic index
# Human alphaherpesvirus 3 [8] = assay: Compound was tested for antiviral activity against Varicella-Zoster from human diploid foreskin cells in mono layer culture at 0.01 ug/ml; assay type: functional; in short: as §3
# M5076 = assay: Compound was tested for antitumor activity against M5076 leukemia in mouse at dose 0.5 mg/kg administered intraperitoneally in experiment 1; assay type: functional; conditions: M5076, ip, route intraperitoneal
# In short: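 Mice bearing M5076 tumour. Drug given ip in physiologic saline, daily on days 1-13, at several dose levels. Experiment ended on day 30. Read-out is median % increase in life span versus untreated tumoured controls, with long-term survivors included.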
# [9] = test system: unidentified influenza virus; assay: Tested for inhibition of virus-induced cytopathogenic effect and cytotoxicity of compound against influenza virus with A2/Aichi/2/68 strain in MDCK cell; assay type: functional
# Yellow fever virus [10] = assay: Tested for inhibition of virus-induced cytopathogenic effect and cytotoxicity of compound against yellow fever virus with asibi strain vero cell; assay type: functional
# L1210 [11] = assay: Median percent increase in life span of tumored, treated mice relative to tumored, untreated controls after intraperitoneal dose 0.5 mg/kg daily(for every 3 hr); assay type: functional; conditions: Mus musculus, L1210, ip
# [12] = test system: Japanese encephalitis virus; assay: Inhibitory dose of compound required to inhibit cytopathogenic effects of Japanese encephalitis virus with […] strain in vero cells; assay type: functional; conditions: read-out: ID50 (the source's name)
# [13] = test system: Vesicular stomatitis virus; assay: Inhibitory dose of compound required to inhibit cytopathogenic effects of vesicular stomatitis RNA virus with indiana strain in L929 cells; assay type: functional
# L1210 [14] = assay: Number of 60-day survivors out of 10 tested at dose 1 mg/kg administered intraperitoneally; assay type: functional, Mus musculus; conditions: route intraperitoneal
# Human alphaherpesvirus 3 [15] = assay: Compound was tested for antiviral activity against Varicella-Zoster from human diploid foreskin cells in mono layer culture at 0.032 ug/ml; assay type: functional; in short: as §3
# P388 [16] = assay: Compound was tested for antitumor activity against P388 leukemia in mouse at dose 1 mg/kg administered intraperitoneally in experiment 1; assay type: functional; conditions: P388, ip, route intraperitoneal; in short: as §2
# L1210 [17] = assay: Compound was tested for antitumor activity against L1210 leukemia in mouse at dose 1.5 mg/kg administered intracerebrally in experiment 1; assay type: functional; conditions: L1210, central; in short: as §2
# Yellow fever virus [18] = assay: Inhibitory dose of compound required to inhibit cytopathogenic effects of yellow fever virus with asibi strain in vero cells; assay type: functional; conditions: read-out: ID50 (the source's name)
# L1210 [19] = assay: Compound was tested for antitumor activity against L1210 leukemia in mouse at dose 1 mg/kg administered subcutaneously in experiment 2; assay type: functional; conditions: L1210, sc, route subcutaneous; in short: as §2
# Cytomegalovirus = assay: Log value for antiviral activity against Cytomegalovirus (AD169) from MRC5 diploid human embryonic lung cells at 10 ug/mL; assay type: functional
# In short: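 CMV AD169 yield reduction in MRC5 cells. Subconfluent monolayers infected at MOI 0.2 PFU/cell for 1.5 h at 37 °C, rinsed, then fed drug in MEM + 2% FBS, in duplicate. Drug refed on day 3, cultures harvested on day 6 by freeze-thaw and pooled. Yield titrated by plaque assay under 0.25% agarose overlay for 5–6 days, then formalin-fixed and methylene blue-stained for plaque counts.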
# Human alphaherpesvirus 3 [20] = assay: Compound was tested for antiviral activity against Varicella-Zoster from human diploid foreskin cells in mono layer culture at 10 ug/ml; assay type: functional; in short: as §3
# L1210 [21] = assay: Compound was tested for antitumor activity against L1210 leukemia in mouse at dose 1.5 mg/kg administered subcutaneously in experiment 1; assay type: functional; conditions: L1210, sc, route subcutaneous; in short: as §2
# P388 [22] = assay: Compound was tested for antitumor activity against P388/ara-C leukemia in mouse at dose 1.5 mg/kg administered intraperitoneally in experiment 1; assay type: functional; conditions: P388, ip, route intraperitoneal; in short: as §2
# Vero [23] = assay: Cytotoxicity of compound was determined by reduction in number of viable vero monolayer cells after treatment with 10 ug/mL for 4 days; assay type: functional, Chlorocebus sabaeus; in short: as §1
# Vero [24] = assay: Cytotoxicity of compound was determined by reduction in number of viable vero monolayer cells after treatment with 0.032 ug/mL for 4 days; assay type: functional, Chlorocebus sabaeus; in short: as §1
# Human alphaherpesvirus 3 [25] = assay: Compound was tested for antiviral activity against Varicella-Zoster from human diploid foreskin cells in mono layer culture at 320 ug/ml; assay type: functional; in short: as §3
# P388 [26] = assay: Compound was tested for antitumor activity against P388/ara-C leukemia in mouse at dose 1.5 mg/kg administered intraperitoneally in experiment 2; assay type: functional; conditions: P388, ip, route intraperitoneal; in short: as §2
# Punta Toro virus [27] = assay: Inhibitory dose of compound required to inhibit cytopathogenic effects of Punta toro virus with adames strain in vero cells; assay type: functional; conditions: read-out: ID50 (the source's name)
# Punta Toro virus [28] = assay: Tested for inhibition of virus-induced cytopathogenic effect and cytotoxicity of compound against Punta toro virus with adames strain in vero cell; assay type: functional
# Vero [29] = assay: Cytotoxicity of compound was determined by reduction in number of viable vero monolayer cells after treatment with 320 ug/mL for 4 days; assay type: functional, Chlorocebus sabaeus; in short: as §1
# L1210 [30] = assay: Compound was tested for antitumor activity against L1210 leukemia in mouse at dose 2.25 mg/kg administered intraperitoneally in experiment 2; assay type: functional; conditions: L1210, ip, route intraperitoneal; in short: as §2
# L1210 [31] = assay: Compound was tested for antitumor activity against L1210 leukemia in mouse at dose 1 mg/kg administered intraperitoneally in experiment 2; assay type: functional; conditions: L1210, ip, route intraperitoneal; in short: as §2
compound,measurement,setting,value
Nc1ccn([C@@H]2C=C(CO)[C@@H](O)[C@H]2O)c(=O)n1,Reduction,Vero [1],0%
same,Virus rating,[2],2.4
same,No. of survivors,P388 [3],3
same,ILS at 1 mg/kg,L1210 [4],42%
same,Plaque reduction,Human alphaherpesvirus 3 [5],41%
same,Plaque reduction,Human alphaherpesvirus 3 [6],36%
same,selectivity ratio,[7],0.3
same,Plaque reduction,Human alphaherpesvirus 3 [8],0%
same,ILS at 0.5 mg/kg,M5076,5%
same,Virus rating,[9],2.4
same,Virus rating,Yellow fever virus [10],0.9
same,ILS at 0.5 mg/kg,L1210 [11],116%
same,IC50,[12],0.1 µg/mL
same,ID50,[13],0.57 µg/mL and 0.25 µg/mL
same,No. of survivors,L1210 [14],6
same,Plaque reduction,Human alphaherpesvirus 3 [15],3%
same,ILS at 1 mg/kg,P388 [16],88%
same,ILS at 1.5 mg/kg,L1210 [17],45%
same,IC50,Yellow fever virus [18],5.05 µg/mL
same,ILS at 1 mg/kg,L1210 [19],83%
same,Reduction in virus yield,Cytomegalovirus,1.9 pfu/ml
same,Plaque reduction,Human alphaherpesvirus 3 [20],33%
same,ILS at 1.5 mg/kg,L1210 [21],109%
same,ILS at 1.5 mg/kg,P388 [22],165%
same,Reduction,Vero [23],64%
same,Reduction,Vero [24],3%
same,Plaque reduction,Human alphaherpesvirus 3 [25],36%
same,ILS at 1.5 mg/kg,P388 [26],133%
same,IC50,Punta Toro virus [27],1.01 µg/mL
same,Virus rating,Punta Toro virus [28],1.5
same,Reduction,Vero [29],67%
same,ILS at 2.25 mg/kg,L1210 [30],57%
same,ILS at 1 mg/kg,L1210 [31],201%
